Data from ChEMBL document CHEMBL1914366, “Bioassay-guided identification of an anti-inflammatory prenylated acylphloroglucinol from Melicope ptelefolia and molecular insights into its interaction with 5-lipoxygenase” (Bioorg Med Chem, 2011).
Activity calls are given as the source filed them. No cut-off for these calls is given here.

Tests used:
[1] = Inhibition of soybean 15-LOX type 1-B assessed as inhibition of conversion of linoleic acid to (9Z,11E)-(13S)-13-hydroperoxyoctadeca-9,11-dienoate preincubated for 10 mins before substrate addition measured after 6 mins by spectrophotometry; set-up: species or system Glycine max
Outline: (§1)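 Soybean lipoxygenase type I-B (80 U/well) in sodium phosphate buffer (100 mM, pH 8.0) was incubated with sample in MeOH for 10 min at 25 °C. Linoleic acid was then added and A234 was followed for 6 min. Samples were run in triplicate. Pure compounds were screened at a final 25 µg/mL.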

Glycine max = assay: Inhibition of soybean 15-LOX type 1-B assessed as inhibition of conversion of linoleic acid to (9Z,11E)-(13S)-13-hydroperoxyoctadeca-9,11-dienoate at 25 ug/ml preincubated for 10 mins before substrate addition measured after 6 mins by spectrophotometry; outline: as §1
[2] = test system: Radical scavenging activity; assay: Antioxidant activity assessed as DPPH radical scavenging activity; assay type: functional
Outline: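 DPPH radical scavenging run by a previously published method, with quercetin as positive control; triplicate tests, with absorbances averaged before calculating activity.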

[3] = target: T1, Prostaglandin G/H synthase 2 (Homo sapiens, UniProt P35354); assay: Inhibition of human recombinant COX2 expressed in insect Sf21 cells assessed as inhibition of conversion of arachidonic acid to PGE2 preincubated for 15 mins before substrate addition measured after 5 mins by enzyme immunoassay
T1 sequence (P35354 whole entry): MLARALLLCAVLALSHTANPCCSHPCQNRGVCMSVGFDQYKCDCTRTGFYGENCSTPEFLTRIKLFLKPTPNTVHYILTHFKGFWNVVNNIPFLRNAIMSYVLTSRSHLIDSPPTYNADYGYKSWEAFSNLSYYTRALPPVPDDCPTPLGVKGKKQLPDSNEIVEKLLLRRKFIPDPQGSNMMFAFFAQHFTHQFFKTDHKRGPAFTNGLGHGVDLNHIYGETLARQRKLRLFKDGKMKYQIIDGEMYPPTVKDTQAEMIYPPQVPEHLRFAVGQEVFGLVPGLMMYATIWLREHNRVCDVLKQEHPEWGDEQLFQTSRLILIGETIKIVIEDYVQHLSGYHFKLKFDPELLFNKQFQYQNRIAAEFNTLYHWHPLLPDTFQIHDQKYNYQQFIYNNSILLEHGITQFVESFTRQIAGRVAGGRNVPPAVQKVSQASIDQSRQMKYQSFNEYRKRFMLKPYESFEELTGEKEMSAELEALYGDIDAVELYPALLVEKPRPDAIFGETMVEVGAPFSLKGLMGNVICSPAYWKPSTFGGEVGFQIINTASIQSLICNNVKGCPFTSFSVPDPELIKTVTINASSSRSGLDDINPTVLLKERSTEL
Outline: (§2)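 Human recombinant COX-2 expressed in Sf21 cells (0.11 U) was preincubated with compound or vehicle, 1 mM reduced GSH, 500 µM phenol and 1 µM hematin in Tris-HCl (100 mM, pH 7.7) for 15 min at 37 °C. Arachidonic acid (0.3 mM) was added for 5 min and the reaction was stopped with 1 N HCl. After centrifugation, PGE2 was measured by EIA.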

[4] = target: T2, Prostaglandin G/H synthase 1 (Homo sapiens, UniProt P23219); assay: Inhibition of COX1 in human platelets assessed as inhibition of conversion of arachidonic acid to PGE2 at 10 nM preincubated for 15 mins before substrate addition measured after 15 mins by enzyme immunoassay
Outline: (§3)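 Human platelets (5 × 10^7/ml) in HBSS (15 mM, pH 7.4) were incubated with compound or vehicle for 15 min at 37 °C. Arachidonic acid (100 µM) was added for 15 min and the reaction was stopped with 1 N HCl. PGE2 was measured by EIA. The assay was run by a contract laboratory.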

[5] = target: T3, Polyunsaturated fatty acid 5-lipoxygenase (Homo sapiens) (UniProt P09917); assay: Inhibition of human 5-LOX in human peripheral blood mononuclear leukocytes assessed as inhibition of calymycin A23187 stimulated LTB4 production at 10 nM preincubated for 15 mins before stimulation measured after 15 mins by enzyme immunoassay
T3 sequence (whole entry): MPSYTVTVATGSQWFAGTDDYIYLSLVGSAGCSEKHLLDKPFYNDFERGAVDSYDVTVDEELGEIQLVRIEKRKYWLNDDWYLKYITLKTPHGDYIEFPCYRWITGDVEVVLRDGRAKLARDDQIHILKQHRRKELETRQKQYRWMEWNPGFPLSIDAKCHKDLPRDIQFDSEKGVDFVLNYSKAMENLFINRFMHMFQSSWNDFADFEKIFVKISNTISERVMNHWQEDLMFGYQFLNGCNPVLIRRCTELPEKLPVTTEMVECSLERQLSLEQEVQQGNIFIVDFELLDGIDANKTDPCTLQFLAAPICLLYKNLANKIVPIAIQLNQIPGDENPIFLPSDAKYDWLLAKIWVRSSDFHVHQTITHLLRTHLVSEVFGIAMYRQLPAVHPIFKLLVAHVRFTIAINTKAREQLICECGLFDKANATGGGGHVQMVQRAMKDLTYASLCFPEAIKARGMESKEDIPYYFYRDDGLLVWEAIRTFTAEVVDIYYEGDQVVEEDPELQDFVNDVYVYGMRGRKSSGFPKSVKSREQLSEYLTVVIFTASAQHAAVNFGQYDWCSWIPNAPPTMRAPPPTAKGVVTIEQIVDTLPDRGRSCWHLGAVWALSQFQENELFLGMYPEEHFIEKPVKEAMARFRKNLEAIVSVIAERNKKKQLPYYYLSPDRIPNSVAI
Outline: (§4)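 Human peripheral blood mononuclear leukocytes (5 × 10^6 cells/ml) in HBSS were preincubated with compound or vehicle for 15 min at 37 °C. Calcimycin (A23187, 30 µM) was added for a further 15 min and the reaction was stopped with 1 N HCl. LTB4 was quantified by EIA. The assay was run by a contract laboratory.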

[6] = target: T3, Polyunsaturated fatty acid 5-lipoxygenase (Homo sapiens); assay: Inhibition of human 5-LOX in human peripheral blood mononuclear leukocytes assessed as inhibition of calymycin A23187 stimulated LTB4 production at 10 uM preincubated for 15 mins before stimulation measured after 15 mins by enzyme immunoassay; outline: as §4
[7] = Metal chelating activity of the compound assessed as formation of iron complex in PBS at pH 7.4 at 50 uM after 10 secs by UV-vis spectrometry in presence of 100 uM FeSO4; assay type: functional
Outline: (§5)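 Compound was taken from a 1 mM methanol stock and diluted to 50 µM in PBS (10 mM, pH 7.4). Salt solution (CuSO4, FeCl3 or FeSO4) was added at 50 or 100 µM. Absorption spectra from 200–600 nm were recorded after 10 s and compared with the compound alone.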

[8] = Cytotoxicity against NMRI mouse macrophages by MTT assay; assay type: cell-based; conditions: macrophage
Outline: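 Macrophages from the 5-LOX assay wells were used after supernatant collection. Cells received MTT (5 mg/ml in PBS, 20 µl/well) for 4 h at 37 °C, then the formazan was dissolved in DMSO and absorbance was read at 550 nm. Values are mean ± S.D., mostly from triplicate determinations.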

[9] = target: T2, Prostaglandin G/H synthase 1; assay: Inhibition of COX1 in human platelets assessed as inhibition of conversion of arachidonic acid to PGE2 preincubated for 15 mins before substrate addition measured after 15 mins by enzyme immunoassay; outline: as §3
[10] = target: T4, Polyunsaturated fatty acid 5-lipoxygenase (Mus musculus) (UniProt P48999); assay: (§6) Inhibition of 5-LOX in calcium ionophore A23187-stimulated NMRI mouse macrophage assessed as inhibition of LTC4 production preincubated for 60 mins before stimulation measured after 2 hrs by ELISA
T4 sequence (whole entry): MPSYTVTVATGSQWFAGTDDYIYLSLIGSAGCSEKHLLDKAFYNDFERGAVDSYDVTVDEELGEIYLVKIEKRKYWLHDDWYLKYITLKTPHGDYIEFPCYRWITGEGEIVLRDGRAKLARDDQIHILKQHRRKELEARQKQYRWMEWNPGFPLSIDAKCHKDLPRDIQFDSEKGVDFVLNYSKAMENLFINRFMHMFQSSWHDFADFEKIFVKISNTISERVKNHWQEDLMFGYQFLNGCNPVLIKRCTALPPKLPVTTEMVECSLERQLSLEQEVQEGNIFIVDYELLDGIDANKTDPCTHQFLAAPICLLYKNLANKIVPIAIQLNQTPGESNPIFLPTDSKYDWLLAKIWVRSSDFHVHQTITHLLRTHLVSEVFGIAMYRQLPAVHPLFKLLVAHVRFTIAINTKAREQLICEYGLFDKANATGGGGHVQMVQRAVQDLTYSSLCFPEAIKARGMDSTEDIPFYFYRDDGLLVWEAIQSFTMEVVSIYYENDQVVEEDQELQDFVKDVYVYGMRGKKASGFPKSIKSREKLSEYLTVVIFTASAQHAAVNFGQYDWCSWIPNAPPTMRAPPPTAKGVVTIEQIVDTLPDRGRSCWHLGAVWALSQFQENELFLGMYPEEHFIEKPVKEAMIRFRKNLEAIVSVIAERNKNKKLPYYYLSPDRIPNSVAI
Outline: (§7)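 Male NMRI mice (20 ± 5 g) were given 1 ml thioglycolate ip and peritoneal macrophages were lavaged with PBS 3 days later. Cells were adhered overnight at 5 × 10^5 cells/well and then moved to serum-free DMEM. Compound was added for 60 min at 37 °C, then A23187 to a final 10^-6 M for 2 h. Supernatant cysLTs were measured by ELISA against a standard curve. Values are mean ± S.D., mostly triplicate, compared by unpaired t-test.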

[11] = target: T5, Polyunsaturated fatty acid 5-lipoxygenase (Mus musculus, UniProt P48999); assay: as §6; outline: as §7
T5 sequence (P48999 whole entry): T4 sequence (whole entry)

[12] = Metal chelating activity of the compound assessed as formation of iron complex in PBS at pH 7.4 at 50 uM after 10 secs by UV-vis spectrometry in presence of 100 uM FeCl3; assay type: functional; outline: as §5
[13] = target: T3, Polyunsaturated fatty acid 5-lipoxygenase (Homo sapiens); assay: Inhibition of human 5-LOX in human peripheral blood mononuclear leukocytes assessed as inhibition of calymycin A23187 stimulated LTB4 production at 0.1 uM preincubated for 15 mins before stimulation measured after 15 mins by enzyme immunoassay; outline: as §4
[14] = target: T2, Prostaglandin G/H synthase 1; assay: Inhibition of COX1 in human platelets assessed as inhibition of conversion of arachidonic acid to PGE2 at 1 uM preincubated for 15 mins before substrate addition measured after 15 mins by enzyme immunoassay; outline: as §3
[15] = target: T2, Prostaglandin G/H synthase 1; assay: Inhibition of COX1 in human platelets assessed as inhibition of conversion of arachidonic acid to PGE2 at 10 uM preincubated for 15 mins before substrate addition measured after 15 mins by enzyme immunoassay; outline: as §3
[16] = target: T2, Prostaglandin G/H synthase 1; assay: Inhibition of COX1 in human platelets assessed as inhibition of conversion of arachidonic acid to PGE2 at 0.1 uM preincubated for 15 mins before substrate addition measured after 15 mins by enzyme immunoassay; outline: as §3
[17] = target: T6, Polyunsaturated fatty acid 5-lipoxygenase (Homo sapiens, UniProt P09917); assay: Inhibition of human 5-LOX in human peripheral blood mononuclear leukocytes assessed as inhibition of calymycin A23187-stimulated LTB4 production preincubated for 15 mins before stimulation measured after 15 mins by enzyme immunoassay; outline: as §4
T6 sequence (P09917 whole entry): T3 sequence (whole entry)

[18] = target: T7, Prostaglandin G/H synthase 2 (Homo sapiens) (UniProt P35354); assay: Inhibition of human recombinant COX2 expressed in insect Sf21 cells assessed as inhibition of conversion of arachidonic acid to PGE2 at 0.1 uM preincubated for 15 mins before substrate addition measured after 5 mins by enzyme immunoassay; outline: as §2
T7 sequence (whole entry): T1 sequence (P35354 whole entry)

[19] = Metal chelating activity of the compound assessed as formation of copper complex in PBS at pH 7.4 at 50 uM after 10 secs by UV-vis spectrometry in presence of 100 uM CuSO4; assay type: functional; outline: as §5
[20] = target: T7, Prostaglandin G/H synthase 2 (Homo sapiens); assay: Inhibition of human recombinant COX2 expressed in insect Sf21 cells assessed as inhibition of conversion of arachidonic acid to PGE2 at 10 nM preincubated for 15 mins before substrate addition measured after 5 mins by enzyme immunoassay; outline: as §2
[21] = target: T3, Polyunsaturated fatty acid 5-lipoxygenase (Homo sapiens); assay: Inhibition of human 5-LOX in human peripheral blood mononuclear leukocytes assessed as inhibition of calymycin A23187 stimulated LTB4 production at 1 uM preincubated for 15 mins before stimulation measured after 15 mins by enzyme immunoassay; outline: as §4
[22] = target: T7, Prostaglandin G/H synthase 2 (Homo sapiens); assay: Inhibition of human recombinant COX2 expressed in insect Sf21 cells assessed as inhibition of conversion of arachidonic acid to PGE2 at 10 uM preincubated for 15 mins before substrate addition measured after 5 mins by enzyme immunoassay; outline: as §2
[23] = target: T7, Prostaglandin G/H synthase 2 (Homo sapiens); assay: Inhibition of human recombinant COX2 expressed in insect Sf21 cells assessed as inhibition of conversion of arachidonic acid to PGE2 at 1 uM preincubated for 15 mins before substrate addition measured after 5 mins by enzyme immunoassay; outline: as §2

T2 sequence (P23219 whole entry): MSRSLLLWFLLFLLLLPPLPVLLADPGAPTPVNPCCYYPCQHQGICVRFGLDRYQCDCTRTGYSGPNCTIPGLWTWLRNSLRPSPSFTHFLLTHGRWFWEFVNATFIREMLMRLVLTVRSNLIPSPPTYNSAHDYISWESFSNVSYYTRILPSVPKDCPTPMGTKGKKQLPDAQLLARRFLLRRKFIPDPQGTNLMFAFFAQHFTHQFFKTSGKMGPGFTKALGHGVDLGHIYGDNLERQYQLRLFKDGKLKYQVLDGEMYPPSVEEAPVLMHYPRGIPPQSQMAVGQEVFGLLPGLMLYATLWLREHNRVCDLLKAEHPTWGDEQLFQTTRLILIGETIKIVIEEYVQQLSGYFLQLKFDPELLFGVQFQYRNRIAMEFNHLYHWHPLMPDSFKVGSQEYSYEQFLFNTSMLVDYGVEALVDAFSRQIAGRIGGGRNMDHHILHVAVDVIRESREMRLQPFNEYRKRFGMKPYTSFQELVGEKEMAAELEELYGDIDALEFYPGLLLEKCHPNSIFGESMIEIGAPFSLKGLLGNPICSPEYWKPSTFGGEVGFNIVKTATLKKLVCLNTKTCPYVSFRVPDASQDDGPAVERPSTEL

Compound: CC(Cc1ccc(O)c(O)c1)C(C)Cc1ccc(O)c(O)c1 (stereo unspecified) [NORDIHYDROGUAIARETIC ACID]
- IC50 [1]: 9.82 µM
- inhibition (Glycine max): 88.8%

Compound: O=c1c(O)c(-c2ccc(O)c(O)c2)oc2cc(O)cc(O)c12 [QUERCETIN]
- IC50 [2]: 6.91 µM

Compound: CC(=O)c1c(O)cc(O)c(C/C=C(\C)CCC=C(C)C)c1O
- IC50 [3]: 0.4 µM
- inhibition [4]: -5%
- inhibition [5]: 6%
- inhibition [6]: 102%
- IC50 [2]: 46 µM
- Activity [7]: inactive
- Activity [8]: Non-toxic
- IC50 [9]: 6.9 µM
- inhibition [10]: Dose-dependent effect
- IC50 [11]: 1.8 µM
- Activity [12]: inactive
- inhibition [13]: 13%
- IC50 [1]: 20.4 µM
- inhibition [14]: -9%
- inhibition [15]: 91%
- inhibition [16]: -1%
- IC50 [17]: 0.42 µM
- inhibition [18]: 28%
- Activity [19]: inactive
- inhibition [20]: 14%
- inhibition [21]: 75%
- inhibition [22]: 100%
- inhibition [23]: 60%
